Columns and labels:
[1] = Distribution ratio in cortex and cerebellum was determined after 120 min of intravenous administration of the compound; [125I]- is used as radioactive isotope; type: ADME, tissue-based; conditions: rat, 2 h
In short: (§1)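 After femoral-vein injection of 10 μCi [¹²⁵I] tracer in 0.2 mL saline under ether anaesthesia (three rats per group), brain regions were dissected, weighed and counted: cortex (frontal plus occipital), hippocampus, hypothalamus and cerebellum. %dose/g was calculated against a diluted injected-dose standard. Ratio = (region − cerebellum)/cerebellum on a %dose/g basis, with cerebellum as the background region.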

[2] = Distribution ratio in hippocampus and cerebellum was determined after 120 min of intravenous administration of the compound; [125I]- is used as radioactive isotope; type: ADME, tissue-based; conditions: rat, 2 h; in short: as §1
[3] = Biodistribution in rat kidney was determined after 2 min of intravenous administration of the compound; [125I]- is used as radioactive isotope; type: ADME, organism-based; conditions: in vivo
In short: (§2)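 Rats under ether anesthesia, three per group, received 10 μCi tracer in 0.2 mL saline into the femoral vein. They were killed by cardiac excision under ether at each time point. Organs were removed, weighed and counted. Percent dose per organ was calculated against a 1%-of-injected-dose standard counted at the same time.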

[4] = Distribution ratio in striatum and cerebellum was determined after 6 hrs of intravenous administration of the compound; [125I]- is used as radioactive isotope; type: ADME, tissue-based; conditions: rat
In short: (§3)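 Rats, three per group, given 10 μCi tracer in 0.2 mL saline into the femoral vein under ether anesthesia, then killed by cardiac excision at the stated time. Brain regions were dissected, weighed and counted. Percent dose/g was calculated against a 1% diluted aliquot of the injected dose. The ratio is (region − cerebellum)/cerebellum on a % dose/g basis, with cerebellum as background.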

[5] = Biodistribution in rat liver was determined after 60 min of intravenous administration of the compound; [125I]- is used as radioactive isotope; type: ADME, organism-based; conditions: in vivo, 1 h; in short: as §2
[6] = Biodistribution in rat heart was determined after 11 hours of intravenous administration of the compound; [125I]- is used as radioactive isotope; type: ADME, organism-based; conditions: in vivo; in short: as §2
[7] = Distribution ratio in striatum and cerebellum was determined after 240 min of intravenous administration of the compound; [125I]- is used as radioactive isotope; type: ADME, tissue-based; conditions: rat, 4 h; in short: as §3
[8] = Regional brain distribution in rat striatum was determined after 120 min of intravenous administration of the compound; [125I]- is used as radioactive isotope; type: ADME, tissue-based; conditions: in vivo, 2 h
In short: (§4)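 Rats, three per group, injected with 10 μCi tracer in 0.2 mL saline via the femoral vein under ether anesthesia and killed by cardiac excision at the stated time. Cortex (frontal plus occipital), striatum, hippocampus, cerebellum and hypothalamus were dissected, weighed and gamma-counted. Values are % dose/g, calculated by comparison with counts of a 100-fold diluted aliquot of the injected dose.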

[9] = Biodistribution in rat skin was determined after 120 min of intravenous administration of the compound; [125I]- is used as radioactive isotope; type: ADME, organism-based, Zone of skin; conditions: in vivo, 2 h
In short: (§5)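 Rats, three per group, under ether anaesthesia, received 10 μCi of [¹²⁵I]-labelled tracer in 0.2 mL saline into the femoral vein. They were killed by cardiac excision under ether at each time point. Organs were removed, weighed and counted. Percent dose per organ was calculated against counts of a 1% aliquot of the injected dose (100-fold diluted) counted at the same time.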

[10] = Distribution ratio in hippocampus and cerebellum was determined after 30 min of intravenous administration of the compound; [125I]- is used as radioactive isotope; type: ADME, tissue-based; conditions: rat, 0.5 h; in short: as §1
[11] = Biodistribution in rat brain was determined after 2 min of intravenous administration of the compound; [125I]- is used as radioactive isotope; type: ADME, organism-based; conditions: in vivo; in short: as §2
[12] = Biodistribution in rat muscle was determined after 60 min of intravenous administration of the compound; [125I]- is used as radioactive isotope; type: ADME, organism-based, Muscle tissue; conditions: in vivo, 1 h; in short: as §5
[13] = Distribution ratio in hippocampus and cerebellum was determined after 2 min of intravenous administration of the compound; [125I]- is used as radioactive isotope; type: ADME, tissue-based; conditions: rat; in short: as §1
[14] = Biodistribution in rat liver was determined after 6 hours of intravenous administration of the compound; [125I]- is used as radioactive isotope; type: ADME, organism-based; conditions: in vivo; in short: as §2
[15] = Biodistribution in rat lung was determined after 30 min of intravenous administration of the compound; [125I]- is used as radioactive isotope; type: ADME, organism-based; conditions: in vivo, 0.5 h; in short: as §2
[16] = Biodistribution in rat skin was determined after 2 min of intravenous administration of the compound; [125I]- is used as radioactive isotope; type: ADME, organism-based, Zone of skin; conditions: in vivo; in short: as §5
[17] = Biodistribution in rat blood was determined after 2 min of intravenous administration of the compound; [125I]- is used as radioactive isotope; type: ADME, organism-based; conditions: in vivo; in short: as §2
[18] = Regional brain distribution in rat cortex was determined after 11 hours of intravenous administration of the compound; [125I]- is used as radioactive isotope; type: ADME; conditions: in vivo; in short: as §4
[19] = Regional brain distribution in rat striatum was determined after 240 min of intravenous administration of the compound; [125I]- is used as radioactive isotope; type: ADME, tissue-based; conditions: in vivo, 4 h; in short: as §4
[20] = Biodistribution in rat liver was determined after 2 min of intravenous administration of the compound; [125I]- is used as radioactive isotope; type: ADME, organism-based; conditions: in vivo; in short: as §2
[21] = Biodistribution in rat thyroid was determined after 30 min of intravenous administration of the compound; [125I]- is used as radioactive isotope; type: ADME, organism-based, Thyroid gland; conditions: in vivo, 0.5 h; in short: as §5
[22] = Biodistribution in rat thyroid was determined after 240 min of intravenous administration of the compound; [125I]- is used as radioactive isotope; type: ADME, organism-based, Thyroid gland; conditions: in vivo, 4 h; in short: as §5
[23] = Biodistribution in rat thyroid was determined after 2 min of intravenous administration of the compound; [125I]- is used as radioactive isotope; type: ADME, organism-based, Thyroid gland; conditions: in vivo; in short: as §5
[24] = Distribution ratio in cortex and cerebellum was determined after 6 hrs of intravenous administration of the compound; [125I]- is used as radioactive isotope; type: ADME, tissue-based; conditions: rat; in short: as §1
[25] = Biodistribution in rat brain was determined after 240 min of intravenous administration of the compound; [125I]- is used as radioactive isotope; type: ADME, organism-based; conditions: in vivo, 4 h; in short: as §2
[26] = Biodistribution in rat blood was determined after 24 hours of intravenous administration of the compound; [125I]- is used as radioactive isotope; type: ADME, organism-based; conditions: in vivo; in short: as §2
[27] = Biodistribution in rat blood was determined after 240 min of intravenous administration of the compound; [125I]- is used as radioactive isotope; type: ADME, organism-based; conditions: in vivo, 4 h; in short: as §2
[28] = Distribution ratio in hypothalamus and cerebellum was determined after 30 min of intravenous administration of the compound; [125I]- is used as radioactive isotope; type: ADME, tissue-based; conditions: rat, 0.5 h; in short: as §3
[29] = Regional brain distribution in rat cortex was determined after 120 min of intravenous administration of the compound; [125I]- is used as radioactive isotope; type: ADME; conditions: in vivo, 2 h; in short: as §4
[30] = Regional brain distribution in rat hypothalamus was determined after 120 min of intravenous administration of the compound; [125I]- is used as radioactive isotope; type: ADME, tissue-based; conditions: in vivo, 2 h; in short: as §4
[31] = Regional brain distribution in rat hypothalamus was determined after 240 min of intravenous administration of the compound; [125I]- is used as radioactive isotope; type: ADME, tissue-based; conditions: in vivo, 4 h; in short: as §4
[32] = Biodistribution in rat muscle was determined after 11 hours of intravenous administration of the compound; [125I]- is used as radioactive isotope; type: ADME, organism-based, Muscle tissue; conditions: in vivo; in short: as §5
[33] = Regional brain distribution in rat striatum was determined after 24 hours of intravenous administration of the compound; [125I]- is used as radioactive isotope; type: ADME, tissue-based; conditions: in vivo; in short: as §4
[34] = Biodistribution in rat spleen was determined after 2 min of intravenous administration of the compound; [125I]- is used as radioactive isotope; type: ADME, organism-based; conditions: in vivo; in short: as §5

CN(C)Cc1ccccc1Oc1ccc(I)cc1N
Dose/g [1]: 1.48% | Dose/g [2]: 2.19% | Dose [3]: 4.27% | Dose/g [4]: 1.56% | Dose [5]: 5.79% | Dose [6]: 0.06% | Dose/g [7]: 3.11% | Dose/g [8]: 0.72% | Dose [9]: 12.5% | Dose/g [10]: 0.68% | Dose [11]: 1.77% | Dose [12]: 12.9% | Dose/g [13]: 0.13% | Dose [14]: 3.59% | Dose [15]: 3.56% | Dose [16]: 4.45% | Dose [17]: 5.75% | Dose/g [18]: 0.01% | Dose/g [19]: 0.24% | Dose [20]: 5.71% | Dose [21]: 0.15% | Dose [22]: 2.34% | Dose [23]: 0.1% | Dose/g [24]: 0.58% | Dose [25]: 0.33% | Dose [26]: 0.7% | Dose [27]: 3.12% | Dose/g [28]: 1.06% | Dose/g [29]: 0.51% | Dose/g [30]: 0.92% | Dose/g [31]: 0.32% | Dose [32]: 4.01% | Dose/g [33]: 0.0039% | Dose [34]: 0.44%
